# Active and inactive are the calls of the source. No cut-off for these calls is given here.
# Assays:
# Cytochrome P450 1A1 = Cytochrome P450 1A1 (Rattus norvegicus, UniProt P00185); test: Drug metabolism assessed as rat recombinant CYP1A1-mediated sulindac sulfone formation measured per pmol of protein at 200 uM after 90 mins by HPLC analysis; assay type: ADME; details: recombinant enzyme, 1.5 h
# Method in brief: (§1)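 Recombinant rat or human P450 Supersomes (some with cytochrome b5, variable reductase) incubated with (R)-sulindac at 500 μM or (S)-sulindac at 200 μM plus NADPH-regenerating system in 100 mM potassium phosphate pH 7.4 at 37°C, linear up to 90 min; acetonitrile stop; sulfone by C18 HPLC at 330 nm; ≥3 runs; pmol/pmol enzyme/h, mean ± S.E.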
# Cytochrome P450 1A2 [1] = target: Cytochrome P450 1A2 (Rattus norvegicus, UniProt P04799); test: Drug metabolism assessed as rat recombinant CYP1A2-mediated sulindac sulfone formation measured per pmol of protein at 200 uM after 90 mins by HPLC analysis; assay type: ADME; details: recombinant enzyme, 1.5 h; method in brief: as §1
# Cytochrome P450 1A2 [2] = target: Cytochrome P450 1A2 (Homo sapiens, UniProt P05177); test: Drug metabolism assessed as human recombinant CYP1A2-mediated sulindac sulfone formation measured per pmol of protein at 200 uM after 90 mins by HPLC analysis; assay type: ADME; details: recombinant enzyme, 1.5 h; method in brief: as §1
# Cytochrome P450 1B1 = Cytochrome P450 1B1 (Homo sapiens, UniProt Q16678); test: Drug metabolism assessed as human recombinant CYP1B1-mediated sulindac sulfone formation measured per pmol of protein at 200 uM after 90 mins by HPLC analysis; assay type: ADME; details: recombinant enzyme, 1.5 h; method in brief: as §1
# Cytochrome P450 3A4 = Cytochrome P450 3A4 (Homo sapiens, UniProt P08684); test: Drug metabolism assessed as human recombinant CYP3A4-mediated sulindac sulfone formation measured per pmol of protein at 200 uM after 90 mins by HPLC analysis; assay type: ADME; details: recombinant enzyme, 1.5 h; method in brief: as §1
# Cytochrome P450 3A2 = Cytochrome P450 3A2 (Rattus norvegicus, UniProt P05183); test: Drug metabolism assessed as rat recombinant CYP3A2-mediated sulindac sulfone formation measured per pmol of protein at 200 uM after 90 mins by HPLC analysis; assay type: ADME; details: recombinant enzyme, 1.5 h; method in brief: as §1
# Cytochrome P450 2B1 = Cytochrome P450 2B1 (Rattus norvegicus, UniProt P00176); test: Drug metabolism assessed as rat recombinant CYP2B1-mediated sulindac sulfone formation measured per pmol of protein at 200 uM after 90 mins by HPLC analysis; assay type: ADME; details: recombinant enzyme, 1.5 h; method in brief: as §1
# Cytochrome P450 2C8 = Cytochrome P450 2C8 (Homo sapiens, UniProt P10632); test: Drug metabolism assessed as human recombinant CYP2C8-mediated sulindac sulfone formation measured per pmol of protein at 200 uM after 90 mins by HPLC analysis; assay type: ADME; details: recombinant enzyme, 1.5 h; method in brief: as §1
# Cytochrome P450 2C9 = Cytochrome P450 2C9 (Homo sapiens, UniProt P11712); test: Drug metabolism assessed as human recombinant CYP2C9-mediated sulindac sulfone formation measured per pmol of protein at 200 uM after 90 mins by HPLC analysis; assay type: ADME; details: recombinant enzyme, 1.5 h; method in brief: as §1
# Cytochrome P450 2C19 = Cytochrome P450 2C19 (Homo sapiens, UniProt P33261); test: Drug metabolism assessed as human recombinant CYP2C19-mediated sulindac sulfone formation measured per pmol of protein at 200 uM after 90 mins by HPLC analysis; assay type: ADME; details: recombinant enzyme, 1.5 h; method in brief: as §1
# Cytochrome P450 2D6 = Cytochrome P450 2D6 (Homo sapiens, UniProt P10635); test: Drug metabolism assessed as human recombinant CYP2D6-mediated sulindac sulfone formation measured per pmol of protein at 200 uM after 90 mins by HPLC analysis; assay type: ADME; details: recombinant enzyme, 1.5 h; method in brief: as §1
# [3] = target: Mitochondrial peptide methionine sulfoxide reductase (Rattus norvegicus, UniProt Q923M1); test: Drug metabolism in rat liver S100 fraction assessed as MSRA-mediated reduced product formation measured per mg of protein at 200 uM by HPLC analysis; assay type: ADME, tissue-based
# MRC5 = test: Cytoprotective activity in TBHP-induced human MRC5 cells at 500 uM incubated for 48 hrs prior to TBHP-challenge measured after 2 hrs; assay type: functional, cell-based
# Method in brief: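 Normal lung cells preincubated 48 h with 500 μM (R)- or (S)-sulindac or no drug, then challenged with TBHP; viability expressed as percent of cells not exposed to TBHP; mean and S.E. of five repeats; p < 0.05 versus no-drug controls.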
# A549 = test: Potentiation of TBHP-induced cytotoxicity in human A549 cells at 500 uM incubated for 48 hrs prior to TBHP-challenge measured after 2 hrs; assay type: functional, cell-based
# [4] = Retention time in rat plasma measured after 4 hrs ip injection of sulindac; assay type: physicochemical, organism-based; details: in vivo
# Liver microsome = test: Drug metabolism in rat liver microsomes at 200 µM after 60 mins by HPLC analysis in presence of NADPH; details: 1 h
# Zone of skin [5] = test: Drug metabolism in Sprague-Dawley rat skin treated with (R)-Sulindac at 2 mg, ip after 0.5 to 4 hrs by HPLC analysis; details: in vivo
# Zone of skin [6] = test: Drug metabolism in Sprague-Dawley rat skin treated with (S)-Sulindac at 2 mg, ip after 0.5 to 4 hrs by HPLC analysis; details: in vivo
# Liver [7] = test: Drug metabolism in Sprague-Dawley rat liver treated with (R)-Sulindac at 2 mg, ip after 0.5 to 4 hrs by HPLC analysis; details: in vivo
# Liver [8] = test: Drug metabolism in Sprague-Dawley rat liver treated with (S)-Sulindac at 2 mg, ip after 0.5 to 4 hrs by HPLC analysis; details: in vivo
# Brain [9] = test: Drug metabolism in Sprague-Dawley rat brain treated with (R)-Sulindac at 2 mg, ip after 0.5 to 4 hrs by HPLC analysis; details: in vivo
# Brain [10] = test: Drug metabolism in Sprague-Dawley rat brain treated with (S)-Sulindac at 2 mg, ip after 0.5 to 4 hrs by HPLC analysis; details: in vivo
# Plasma [11] = test: Drug metabolism in Sprague-Dawley rat plasma treated with (R)-Sulindac at 2 mg, ip after 0.5 to 4 hrs by HPLC analysis; details: in vivo
# Plasma [12] = test: Drug metabolism in Sprague-Dawley rat plasma treated with (S)-Sulindac at 2 mg, ip after 0.5 to 4 hrs by HPLC analysis; details: in vivo
# Chain of Cytochrome P450 2C9 (P11712 whole entry): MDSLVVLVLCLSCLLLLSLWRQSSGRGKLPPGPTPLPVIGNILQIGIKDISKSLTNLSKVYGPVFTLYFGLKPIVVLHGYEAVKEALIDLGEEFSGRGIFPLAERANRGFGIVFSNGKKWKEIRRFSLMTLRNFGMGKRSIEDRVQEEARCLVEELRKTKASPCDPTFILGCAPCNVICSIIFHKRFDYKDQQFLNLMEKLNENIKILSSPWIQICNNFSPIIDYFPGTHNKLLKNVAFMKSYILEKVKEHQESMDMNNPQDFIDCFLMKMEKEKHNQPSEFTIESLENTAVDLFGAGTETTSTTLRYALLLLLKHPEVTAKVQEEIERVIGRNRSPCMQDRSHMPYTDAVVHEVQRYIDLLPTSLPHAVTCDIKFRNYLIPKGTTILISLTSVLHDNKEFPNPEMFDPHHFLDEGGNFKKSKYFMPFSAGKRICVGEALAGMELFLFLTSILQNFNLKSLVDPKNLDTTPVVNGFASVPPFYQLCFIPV
# Chain of Cytochrome P450 2C19 (P33261 whole entry): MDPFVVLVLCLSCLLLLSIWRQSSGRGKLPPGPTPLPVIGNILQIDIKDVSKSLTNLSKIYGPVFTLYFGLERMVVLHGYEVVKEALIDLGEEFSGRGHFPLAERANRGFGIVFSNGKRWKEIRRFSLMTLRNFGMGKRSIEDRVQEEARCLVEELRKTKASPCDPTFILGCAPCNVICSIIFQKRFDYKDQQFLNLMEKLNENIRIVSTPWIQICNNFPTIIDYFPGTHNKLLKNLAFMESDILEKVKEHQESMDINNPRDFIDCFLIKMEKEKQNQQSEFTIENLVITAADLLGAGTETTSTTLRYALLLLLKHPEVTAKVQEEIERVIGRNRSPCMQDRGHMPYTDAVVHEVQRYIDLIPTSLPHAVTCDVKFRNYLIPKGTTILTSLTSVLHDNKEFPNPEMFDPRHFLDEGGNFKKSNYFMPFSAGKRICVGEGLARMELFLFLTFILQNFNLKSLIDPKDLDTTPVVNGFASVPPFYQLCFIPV
# Chain of Cytochrome P450 2D6 (P10635 whole entry): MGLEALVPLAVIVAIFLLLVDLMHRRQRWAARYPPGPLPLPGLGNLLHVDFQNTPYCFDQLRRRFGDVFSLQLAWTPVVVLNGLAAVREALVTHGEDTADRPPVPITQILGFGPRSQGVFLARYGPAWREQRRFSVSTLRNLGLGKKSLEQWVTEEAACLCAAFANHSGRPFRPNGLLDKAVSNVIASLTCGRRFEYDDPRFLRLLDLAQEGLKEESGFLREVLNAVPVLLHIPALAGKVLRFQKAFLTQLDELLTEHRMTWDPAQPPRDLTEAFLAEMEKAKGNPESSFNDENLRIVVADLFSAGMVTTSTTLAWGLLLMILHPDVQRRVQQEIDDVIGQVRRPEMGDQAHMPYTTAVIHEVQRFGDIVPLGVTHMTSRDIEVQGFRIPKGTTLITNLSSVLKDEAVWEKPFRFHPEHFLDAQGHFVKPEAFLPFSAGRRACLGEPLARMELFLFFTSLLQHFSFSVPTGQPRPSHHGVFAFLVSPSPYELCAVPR
# Chain of Cytochrome P450 3A2 (P05183 whole entry): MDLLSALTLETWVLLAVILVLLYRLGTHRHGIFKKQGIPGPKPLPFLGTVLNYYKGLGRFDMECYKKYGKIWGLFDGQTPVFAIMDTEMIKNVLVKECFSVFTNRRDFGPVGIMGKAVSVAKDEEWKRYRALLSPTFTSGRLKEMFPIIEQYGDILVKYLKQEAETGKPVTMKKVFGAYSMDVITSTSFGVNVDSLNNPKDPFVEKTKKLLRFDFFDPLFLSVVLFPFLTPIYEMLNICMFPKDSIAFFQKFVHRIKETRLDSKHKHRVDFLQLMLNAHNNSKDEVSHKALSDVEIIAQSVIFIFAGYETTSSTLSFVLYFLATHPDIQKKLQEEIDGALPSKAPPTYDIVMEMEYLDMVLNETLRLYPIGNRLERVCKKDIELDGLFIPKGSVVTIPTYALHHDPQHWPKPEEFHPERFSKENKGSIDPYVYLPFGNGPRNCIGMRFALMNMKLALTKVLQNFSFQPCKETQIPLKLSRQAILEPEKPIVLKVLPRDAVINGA
# Chain of Cytochrome P450 1B1 (Q16678 whole entry): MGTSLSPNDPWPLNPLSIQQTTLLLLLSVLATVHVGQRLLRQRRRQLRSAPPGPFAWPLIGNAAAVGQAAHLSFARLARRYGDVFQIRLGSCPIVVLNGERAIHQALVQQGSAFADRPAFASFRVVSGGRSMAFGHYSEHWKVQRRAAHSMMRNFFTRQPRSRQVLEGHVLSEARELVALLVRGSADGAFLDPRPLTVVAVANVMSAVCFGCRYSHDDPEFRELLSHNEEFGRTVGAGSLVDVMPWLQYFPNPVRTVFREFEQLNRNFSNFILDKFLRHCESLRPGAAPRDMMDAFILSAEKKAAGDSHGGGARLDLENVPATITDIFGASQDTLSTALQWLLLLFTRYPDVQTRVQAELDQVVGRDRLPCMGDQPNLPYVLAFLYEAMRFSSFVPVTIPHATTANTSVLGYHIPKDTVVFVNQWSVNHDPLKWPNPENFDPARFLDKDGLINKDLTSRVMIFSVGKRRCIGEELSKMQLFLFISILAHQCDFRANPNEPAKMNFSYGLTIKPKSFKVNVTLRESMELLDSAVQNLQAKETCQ
# Chain of Cytochrome P450 2B1 (P00176 whole entry): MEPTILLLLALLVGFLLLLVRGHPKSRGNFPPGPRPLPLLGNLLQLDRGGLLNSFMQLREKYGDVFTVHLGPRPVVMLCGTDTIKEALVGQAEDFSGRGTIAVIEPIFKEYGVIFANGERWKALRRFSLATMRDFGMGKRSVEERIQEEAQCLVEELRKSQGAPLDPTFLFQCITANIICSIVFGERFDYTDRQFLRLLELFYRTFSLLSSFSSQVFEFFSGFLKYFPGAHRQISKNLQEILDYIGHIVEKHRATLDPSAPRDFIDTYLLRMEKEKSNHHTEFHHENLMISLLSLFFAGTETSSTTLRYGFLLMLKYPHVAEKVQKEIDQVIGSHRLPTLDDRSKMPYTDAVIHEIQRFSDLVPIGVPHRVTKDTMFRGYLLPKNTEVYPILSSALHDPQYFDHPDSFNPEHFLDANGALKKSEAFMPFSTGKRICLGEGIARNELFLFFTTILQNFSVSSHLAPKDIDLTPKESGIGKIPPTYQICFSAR
# Chain of Cytochrome P450 1A2 (Homo sapiens, UniProt P05177) (P05177 whole entry): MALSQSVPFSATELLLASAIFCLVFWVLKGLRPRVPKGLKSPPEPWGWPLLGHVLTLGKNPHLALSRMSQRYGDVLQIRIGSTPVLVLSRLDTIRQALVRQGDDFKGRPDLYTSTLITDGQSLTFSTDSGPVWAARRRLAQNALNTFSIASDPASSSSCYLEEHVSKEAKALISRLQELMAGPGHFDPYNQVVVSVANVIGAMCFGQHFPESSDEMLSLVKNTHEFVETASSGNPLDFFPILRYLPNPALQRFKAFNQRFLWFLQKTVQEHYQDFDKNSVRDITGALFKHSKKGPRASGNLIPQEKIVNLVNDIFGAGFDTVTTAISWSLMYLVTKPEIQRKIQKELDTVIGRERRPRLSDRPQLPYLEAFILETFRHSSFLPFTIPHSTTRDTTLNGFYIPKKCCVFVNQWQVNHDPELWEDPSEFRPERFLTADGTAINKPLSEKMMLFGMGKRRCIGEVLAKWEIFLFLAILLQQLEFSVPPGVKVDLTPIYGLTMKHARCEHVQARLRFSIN
# Chain of Cytochrome P450 2C8 (P10632 whole entry): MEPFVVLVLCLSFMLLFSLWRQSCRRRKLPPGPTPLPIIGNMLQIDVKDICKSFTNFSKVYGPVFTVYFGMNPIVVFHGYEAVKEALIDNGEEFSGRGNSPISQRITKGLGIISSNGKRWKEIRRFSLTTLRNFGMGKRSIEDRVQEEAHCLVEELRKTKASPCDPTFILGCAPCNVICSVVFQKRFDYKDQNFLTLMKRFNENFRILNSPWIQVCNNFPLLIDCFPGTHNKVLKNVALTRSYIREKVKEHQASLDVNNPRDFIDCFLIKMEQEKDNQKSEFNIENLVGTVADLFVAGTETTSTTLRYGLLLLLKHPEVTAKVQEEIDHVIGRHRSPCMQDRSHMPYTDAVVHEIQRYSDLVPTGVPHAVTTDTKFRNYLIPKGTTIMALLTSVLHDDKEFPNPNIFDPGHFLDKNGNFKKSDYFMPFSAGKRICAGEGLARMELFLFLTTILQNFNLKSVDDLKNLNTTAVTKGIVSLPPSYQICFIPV
# Chain of Cytochrome P450 1A2 (Rattus norvegicus, UniProt P04799) (P04799 whole entry): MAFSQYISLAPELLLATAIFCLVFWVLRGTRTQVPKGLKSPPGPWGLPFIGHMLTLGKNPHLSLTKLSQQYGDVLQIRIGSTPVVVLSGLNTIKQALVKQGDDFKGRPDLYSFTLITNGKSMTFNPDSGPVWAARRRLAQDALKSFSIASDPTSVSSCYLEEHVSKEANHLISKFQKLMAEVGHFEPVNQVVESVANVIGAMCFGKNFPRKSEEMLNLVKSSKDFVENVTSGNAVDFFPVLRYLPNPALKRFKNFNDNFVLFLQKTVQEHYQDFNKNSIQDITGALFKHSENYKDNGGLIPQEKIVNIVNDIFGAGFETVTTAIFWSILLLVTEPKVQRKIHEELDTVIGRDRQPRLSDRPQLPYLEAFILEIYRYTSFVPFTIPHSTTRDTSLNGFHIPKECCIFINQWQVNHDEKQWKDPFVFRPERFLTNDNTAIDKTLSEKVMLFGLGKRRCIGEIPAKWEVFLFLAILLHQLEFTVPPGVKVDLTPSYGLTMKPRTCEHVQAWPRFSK
# Chain of Mitochondrial peptide methionine sulfoxide reductase (Q923M1 whole entry): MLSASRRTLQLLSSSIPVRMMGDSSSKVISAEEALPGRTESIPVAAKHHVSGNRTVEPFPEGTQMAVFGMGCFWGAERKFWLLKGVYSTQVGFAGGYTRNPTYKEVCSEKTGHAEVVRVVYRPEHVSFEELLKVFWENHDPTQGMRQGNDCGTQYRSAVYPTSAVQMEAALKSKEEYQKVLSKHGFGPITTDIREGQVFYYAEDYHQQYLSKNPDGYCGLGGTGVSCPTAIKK
smiles,measurement,setting,value
CC1=C(CC(=O)O)c2cc(F)ccc2/C1=C\c1ccc([S@+](C)[O-])cc1,Drug metabolism,Cytochrome P450 1A1,22 pmol/h
same,Drug metabolism,Cytochrome P450 1A2 [1],24 pmol/h
same,Drug metabolism,Cytochrome P450 1A2 [2],34 pmol/h
same,Drug metabolism,Cytochrome P450 1B1,0 pmol/h
same,Drug metabolism,Cytochrome P450 3A4,29 pmol/h
same,Drug metabolism,Cytochrome P450 3A2,metabolite_not_detected
same,Drug metabolism,Cytochrome P450 2B1,metabolite_not_detected
same,Drug metabolism,Cytochrome P450 2C8,metabolite_not_detected
same,Drug metabolism,Cytochrome P450 2C9,metabolite_not_detected
same,Drug metabolism,Cytochrome P450 2C19,metabolite_not_detected
same,Drug metabolism,Cytochrome P450 2D6,metabolite_not_detected
same,Drug metabolism,[3],metabolite_detected
same,Activity,MRC5,Active
same,Activity,A549,Active
CC1=C(CC(=O)O)c2cc(F)ccc2/C1=C\c1ccc(S(C)(=O)=O)cc1 [EXISULIND],Retention_time,[4],1.5 min
same,Drug metabolism,Liver microsome,metabolite_detected
same,Drug metabolism,Zone of skin [5],metabolite_detected
same,Drug metabolism,Zone of skin [6],metabolite_detected
same,Drug metabolism,Liver [7],metabolite_detected
same,Drug metabolism,Liver [8],metabolite_detected
same,Drug metabolism,Brain [9],metabolite_detected
same,Drug metabolism,Brain [10],metabolite_detected
same,Drug metabolism,Plasma [11],metabolite_detected
same,Drug metabolism,Plasma [12],metabolite_detected
CSc1ccc(/C=C2/C(C)=C(CC(=O)O)c3cc(F)ccc32)cc1 [SULINDAC SULFIDE],Retention_time,[4],7.1 min
same,Drug metabolism,Zone of skin [5],metabolite_detected
same,Drug metabolism,Zone of skin [6],metabolite_detected
same,Drug metabolism,Liver [7],metabolite_detected
same,Drug metabolism,Liver [8],metabolite_detected
same,Drug metabolism,Brain [9],metabolite_detected
same,Drug metabolism,Brain [10],metabolite_detected
same,Drug metabolism,Plasma [11],metabolite_detected
same,Drug metabolism,Plasma [12],metabolite_detected

# — ChEMBL document CHEMBL3525907, “Studies on the metabolism and biological activity of the epimers of sulindac” (Drug Metab Dispos, 2011)
